Laboratory results published in ChEMBL document CHEMBL3861973, “Caldoramide, a Modified Pentapeptide from the Marine Cyanobacterium Caldora penicillata” (J Nat Prod, 2016).
pIC50: −log10 of the molar value.

How the values were obtained:
[1] = Cytotoxicity against oncogenic KRAS knockout human HCT116 cells expressing wild type KRAS assessed as reduction in cell viability measured after 48 hrs by MTT assay relative to parental HCT116 cells; format: functional; conditions: HCT-116, 48 h
Outline: (§1)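 Same isogenic HCT116 MTT set-up: cells in DMEM + 10% FBS at 37 °C, 5% CO2, 10,000 cells/well, dosed at graded concentrations after 24 h, MTT read 48 h post-treatment. Maximum efficacy in each knockout line expressed as percent of that in parental HCT116.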

[2] = Cytotoxicity against oncogenic KRAS knockout human HCT116 cells assessed as reduction in cell viability measured after 48 hrs by MTT assay; format: functional, cell-based; conditions: HCT-116, 48 h
Outline: (§2)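 Parental HCT116, HIF-1α/HIF-2α double-knockout and oncogenic-KRAS-knockout (wild-type KRAS) isogenic lines grown in DMEM + 10% FBS, 37 °C, 5% CO2. Seeded at 10,000 cells/well; compound added at various concentrations 24 h later.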

[3] = Cytotoxicity against human HCT116 cells assessed as reduction in cell viability measured after 48 hrs by MTT assay; format: functional, cell-based; conditions: HCT-116, 48 h; outline: as §2
[4] = Cytotoxicity against human HIF1alpha and HIF2alpha deficit HCT116 cells assessed as reduction in cell viability measured after 48 hrs by MTT assay relative to parental HCT116 cells; format: functional; conditions: HCT-116, 48 h; outline: as §1
[5] = Cytotoxicity against human HIF1alpha and HIF2alpha deficit HCT116 cells assessed as reduction in cell viability measured after 48 hrs by MTT assay; format: functional, cell-based; conditions: HCT-116, 48 h; outline: as §2
[6] = Cytotoxicity against human HIF1alpha and HIF2alpha deficit HCT116 cells assessed as reduction in cell viability measured after 48 hrs by ATPlite 1step luminescence assay; format: functional, cell-based; conditions: HCT-116, 48 h
HCT-116 [7] = test: Selectivity ratio of IC50 for human HIF1alpha and HIF2alpha deficit HCT116 cells to IC50 for human HCT116 cells; format: functional
[8] = Cytotoxicity against oncogenic KRAS knockout human HCT116 cells expressing wild type KRAS assessed as reduction in cell viability measured after 48 hrs by ATPlite 1step luminescence assay relative to parental HCT116 cells; format: functional; conditions: HCT-116, 48 h
HCT-116 [9] = test: Selectivity ratio of IC50 for oncogenic KRAS knockout human HCT116 cells to IC50 for human HCT116 cells; format: functional
[10] = Cytotoxicity against human HIF1alpha and HIF2alpha deficit HCT116 cells assessed as reduction of cell viability measured after 48 hrs by ATPlite 1step luminescence assay relative to parental HCT116 cells; format: functional; conditions: HCT-116, 48 h
[11] = Cytotoxicity against oncogenic KRAS knockout human HCT116 cells expressing wild type KRAS assessed as reduction in cell viability measured after 48 hrs by ATPlite 1step luminescence assay; format: functional, cell-based; conditions: HCT-116, 48 h
[12] = Cytotoxicity against human HCT116 cells assessed as reduction in cell viability measured after 48 hrs by ATPlite 1step luminescence assay; format: functional, cell-based; conditions: HCT-116, 48 h

Row | Structure (SMILES) | Emax [1] [%] | pIC50 [2] | pIC50 [3] | Emax [4] [%] | pIC50 [5] | pIC50 [6] | Ratio IC50 (HCT-116 [7]) | Emax [8] [%] | Ratio IC50 (HCT-116 [9]) | Emax [10] [%] | pIC50 [11] | pIC50 [12]
1 | CC[C@H](C)[C@@H](C(=O)N1C(=O)C=C(OC)[C@@H]1Cc1ccccc1)N(C)C(=O)[C@H](C(C)C)N(C)C(=O)[C@@H](NC(=O)[C@H](C(C)C)N(C)C)C(C)C | 100 | 5.07 | 5.41 | 67 | 5.28 |  |  |  |  |  |  | 
2 | CC[C@H](C)[C@@H]([C@@H](CC(=O)N1CCC[C@H]1[C@H](OC)[C@@H](C)C(=O)N[C@@H](Cc1ccccc1)c1nccs1)OC)N(C)C(=O)[C@@H](NC(=O)[C@H](C(C)C)N(C)C)C(C)C [DOLASTATIN-10] |  |  |  |  |  | 7.19 | >50 | 83 | >50 | 74 | 7.62 | 9.32
3 | CCCCCCCC(=O)SCC/C=C/[C@@H]1CC(=O)NCc2nc(cs2)C2=N[C@@](C)(CS2)C(=O)N[C@@H](C(C)C)C(=O)O1 [LARGAZOLE] |  |  |  |  |  | 7.74 |  | 67 |  | 70 | 8.43 | 8.19
